The results in this text go back to publication PMC3115457 (Cellular signalling, 2011).

Ends that are not written are not given here. Peptide text beside a SMILES is read from it.

For one test, the target named is Gβγ (Homo sapiens, UniProt P59768+P62873). Format: binding. A digest of the protocol: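 Biotinylated test peptides were captured on a streptavidin chip (Biacore 2000). Gβγ in 25 mM HEPES pH 8.0 was flowed over at 12.5, 25, 50, 100 and 200 nM at 20 μL/min. KD was obtained by fitting the sensorgrams in Biaevaluation, and residual plots were used to judge the fit.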

A further test has as its target Gαs-stimulated AC2 (Rattus norvegicus, UniProt P26769). The experiment in a line: Adenylyl cyclase activity assay, Gαs stimulation of AC2. The class given is biochemical. In outline: (§1)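 AC2 came from membranes of Hi5 insect cells infected with recombinant AC2 baculovirus. Stimulants were constitutively active Gαs (Q227L) and Gβγ (Gβ1/His-Gγ2) purified from Hi5 cells. Peptides were tested from 46 nM to 300 μM, pre-incubated with membranes or G proteins, and run alongside control conditions. cAMP was measured radiometrically ([α-32P]ATP→[32P]cAMP) or by Lance kit. Duplicates were used, each repeated ≥2 times. IC50 came from non-linear regression.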

The target in test [1] is Gβγ stimulation of Gαs-stimulated AC2 (Homo sapiens, UniProt P59768+P62873). In words: Adenylyl cyclase activity assay, Gβγ stimulation of Gαs-stimulated AC2. Format: biochemical, Rat. The conditions noted are these: for Gαs/Gβγ stimulation % Max Inhibition: Gβγ stimulation of Gαs-stimulated AC2, cAMP level at 300 μM peptide, peptides 46 nM to 300 μM. A digest of the protocol:
as §1
In general terms: Changes in cAMP serve as a functional read-out for many G protein-coupled receptors.

Another test deals with AC2 (Rattus norvegicus, UniProt P26769). The experiment in a line: Adenylyl cyclase activity assay, basal AC2 activity in Hi5 membranes. The class given is biochemical. A digest of the protocol:
as §1

Chain of Gβγ (P62873 2-340 limits assumed): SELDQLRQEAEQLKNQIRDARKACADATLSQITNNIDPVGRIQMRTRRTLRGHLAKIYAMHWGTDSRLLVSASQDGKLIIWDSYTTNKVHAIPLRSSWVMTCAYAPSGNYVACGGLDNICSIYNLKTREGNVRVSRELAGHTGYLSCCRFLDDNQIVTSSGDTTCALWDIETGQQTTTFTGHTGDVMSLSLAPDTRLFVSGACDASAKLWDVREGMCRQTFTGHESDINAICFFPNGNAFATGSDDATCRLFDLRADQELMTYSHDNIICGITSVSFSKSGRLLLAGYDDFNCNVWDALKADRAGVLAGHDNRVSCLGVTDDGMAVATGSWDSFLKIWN
Chain of Gβγ (P59768 2-68 limits assumed): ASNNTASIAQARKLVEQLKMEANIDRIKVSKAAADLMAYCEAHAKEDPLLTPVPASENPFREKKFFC
Chain of Gβγ stimulation of Gαs-stimulated AC2 (P62873 2-340 limits assumed): as the sequence (P62873 2-340 limits assumed) above
Chain of Gβγ stimulation of Gαs-stimulated AC2 (P59768 2-68 limits assumed): as the sequence (P59768 2-68 limits assumed) above
Chain of AC2 (P26769 whole entry): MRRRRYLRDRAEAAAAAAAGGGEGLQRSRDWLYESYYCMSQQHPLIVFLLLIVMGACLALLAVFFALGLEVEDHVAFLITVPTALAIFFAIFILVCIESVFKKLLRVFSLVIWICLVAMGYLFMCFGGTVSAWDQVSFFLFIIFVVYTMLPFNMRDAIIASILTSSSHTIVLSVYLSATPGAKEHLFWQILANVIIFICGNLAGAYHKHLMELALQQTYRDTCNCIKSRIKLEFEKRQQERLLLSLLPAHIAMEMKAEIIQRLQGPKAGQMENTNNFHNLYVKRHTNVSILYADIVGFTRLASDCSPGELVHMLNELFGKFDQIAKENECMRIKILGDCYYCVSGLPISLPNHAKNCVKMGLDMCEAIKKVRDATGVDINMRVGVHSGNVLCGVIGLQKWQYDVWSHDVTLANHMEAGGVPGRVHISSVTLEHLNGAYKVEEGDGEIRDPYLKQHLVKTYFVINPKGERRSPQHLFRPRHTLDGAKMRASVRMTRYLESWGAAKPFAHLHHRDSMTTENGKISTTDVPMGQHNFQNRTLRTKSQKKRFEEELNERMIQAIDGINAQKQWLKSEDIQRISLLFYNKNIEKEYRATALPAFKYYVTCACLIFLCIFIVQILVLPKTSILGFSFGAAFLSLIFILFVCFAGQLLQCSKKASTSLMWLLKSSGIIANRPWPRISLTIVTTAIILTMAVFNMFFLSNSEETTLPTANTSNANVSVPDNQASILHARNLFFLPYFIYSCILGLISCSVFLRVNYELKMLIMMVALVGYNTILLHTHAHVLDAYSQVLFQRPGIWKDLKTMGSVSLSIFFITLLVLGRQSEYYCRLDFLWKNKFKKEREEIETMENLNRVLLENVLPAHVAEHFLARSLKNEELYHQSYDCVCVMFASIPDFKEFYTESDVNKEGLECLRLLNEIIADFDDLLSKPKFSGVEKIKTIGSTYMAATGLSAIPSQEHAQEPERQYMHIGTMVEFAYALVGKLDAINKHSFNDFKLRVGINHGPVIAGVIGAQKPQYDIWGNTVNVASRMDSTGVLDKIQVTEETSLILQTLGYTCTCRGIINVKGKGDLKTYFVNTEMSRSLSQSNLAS
Chain of Gαs-stimulated AC2 (P26769 whole entry): as above

What is called Kd is the constant that tells how readily two partners part at equilibrium. A higher Kd goes with weaker binding. The IC50 is the point on the concentration scale where inhibition reaches its midpoint. Low values mean greater potency in that assay, high ones weaker potency in that assay. At Gβγ, `CC[C@H](C)[C@H](NC(=O)[C@@H]1CCCN1C(=O)[C@H](CC(C)C)NC(=O)CNC(=O)[C@H](CO)NC(=O)[C@@H](NC(=O)[C@H](CS)NC(=O)[C@H](Cc1ccc(O)cc1)NC(=O)[C@H](Cc1ccc(O)cc1)NC(=O)[C@@H](N)CS)C(C)C)C(=O)N[C@@H](CO)C(=O)N[C@@H](CC(C)C)C(=O)N1CCC[C@H]1C(=O)N[C@@H](CC(N)=O)C(=O)N[C@@H](Cc1c[nH]cn1)C(=O)N[C@@H](C)C(=O)N[C@@H](CCCCN)C(=O)N[C@@H](CC(N)=O)C(=O)N[C@@H](CS)C(=O)N[C@H](C(=O)N[C@@H](CCCCN)C(=O)N[C@@H](CCSC)C(=O)O)C(C)C` [AC2 C1a (339-360)] (H-CYYCVSGLPISLPNHAKNCVKM-OH) displayed a Kd of 40.5 ± 6.3 nM. Further, the IC50 at Gαs-stimulated AC2 came to 82.3 µM; in test [1], 5.6 µM; against AC2, 7.7 µM. The “Gαs/Gβγ stimulation % Max Inhibition” value in test [1] (listed as C1a region) came out at 88%.

For the compound “ERMIQAIDGINAQKQWLKSEDIQR [AC2 C1b (554-577)]”, the IC50 is 36.7 µM at Gαs-stimulated AC2, 12.2 µM in test [1] and 16.7 µM against AC2. Moreover, the “Gαs/Gβγ stimulation % Max Inhibition” value in test [1] was 11.5%.

On to “ISLLFYNKVLEKEYRATALPAFKYY [AC2 C1b (578-602)]”, for which the Kd at Gβγ was determined as 102 ± 14 nM. The IC50 was 2.5 µM at Gαs-stimulated AC2, 2.2 µM in test [1] and 38.5 µM at AC2. For the same compound, the “Gαs/Gβγ stimulation % Max Inhibition” value is listed as 113.1% in test [1] and greater than 100% in test [1] (listed as C1b 578-602).

For “MTRYLESWGAAKPFAHL [AC2 C1b (493-509), reference compound]”, the dissociation constant (Kd) at Gβγ was found to be 2.7 ± 1.3 nM.

Turning to “MTTENGKISTTDVPMGQHNFQNRTLR-OH [AC2 C1b (515-541)]”, on Gβγ (Biacore SPR, immobilized biotinylated peptide, Gβγ 12.5-200 nM), the “Binding to Gβγ (in words)” value is on record as “did not interact with Gβγ”.

“QEHAQEPERQYMHIGTMVEFAYALVGK [QEHA C2 (956-982), reference compound]” yielded a Kd on Gβγ of 13.9 ± 8.8 nM.

In turn, “RYLESWGAAKPFAHLHHRDS [AC2 C1b (495-514)]” yielded a Kd on Gβγ of 4.7 ± 1.7 nM. The IC50 is 32.9 µM at Gαs-stimulated AC2, 13.9 µM in test [1] and greater than 100 µM at AC2. The “Gαs/Gβγ stimulation % Max Inhibition” value in test [1] is recorded as 67.0%.
